Source: PubChem BioAssay AID463079 (The Scripps Research Institute Molecular Screening Center, 2010)
The whole screen tested about 330,000 compounds, of which about 2,000 (0.61%) were called active. Many of the other results were omitted from the sample, so actives are more common in it than they were. A number with no mark means an inactive call.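 How the source made its calls: active means inhibition above that plate's mean sample inhibition plus 3 SD (cut at about 26% in these data); inactive means the rest.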

Test: nonselective Gq signaling inhibition in CHO cells – cell-based, fluorescence, Fluo-8 calcium dye, counter-screen for OX1R antagonist project, primary screen (AID 463079);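 further: 0% = ATP-challenged DMSO wells and 100% = DMSO wells without ATP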
Settings: parental CHO-K1, ATP-induced calcium, Fluo-8 fluorescence; at 5.6 µM; stronger effect = higher value
Procedure, shortened: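 test system = CHO parental line | reagent = ATP stimulus | measured by = intracellular calcium via Fluo-8 no-wash fluorescent dye | control set = ATP and no-ATP DMSO wells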

| SMILES | inhibition |
| --- | --- |
| O=c1c2ccccc2nc2n1C(CSCc1cccc(C(F)(F)F)c1)CS2 (centres undefined) | 40.1% (active) |
| CCOc1cc(N2CCOCC2)c(OCC)cc1NC(=O)C1=NN(c2cccc(C)c2)C(=O)CC1 | -30.7% |
| COc1ccccc1Oc1ccc(S(=O)(=O)Nc2cccnc2)cc1 | 36.9% (active) |
| O=C(CSc1ncn[nH]1)Nc1nc(-c2cccc([N+](=O)[O-])c2)cs1 | 29.9% (active) |
| CCNC(=S)N1CCN(CCN=CC2=C(O)CC(C)(C)CC2=O)CC1 | -4.83% |
| OCCN(Cc1ccccc1)Cc1ccc(Cl)cc1 | -28.2% |
| CN(c1ccccc1)S(=O)(=O)c1cc(C(=O)N2CCN(c3ncccn3)CC2)ccc1Cl | -18.9% |
| COC(=O)Cn1c(=NC(=O)c2cc(OC)c(OC)c(OC)c2)sc2cc(OC)ccc21 | -4.35% |
| CCN(Cc1ccncc1)C(=O)c1cccc(S(=O)(=O)N2CCOCC2)c1 | -16.1% |
| CCN(CC)S(=O)(=O)c1ccc(N(C)CCc2ccc(OC)c(OC)c2)nc1 | -13.7% |
| Nc1ncnc2c1ncn2[C@@H]1O[C@H](CNS(=O)(=O)c2ccc(-c3ccno3)s2)[C@@H](O)[C@H]1O | -2.72% |
| O=C1CC(N2CCN(C(c3ccccc3)c3ccccc3)CC2)C(=O)N1 (centres undefined) | -12.9% |
| CSc1nccc(NC(=O)c2ccc(C(C)(C)C)cc2)n1 | 33.6% (active) |
| COC(=O)c1ccc(C(=O)NC2CC(C)(C)Cc3c2cnn3-c2ccc(F)cc2)nc1 (centres undefined) | -9.97% |
| COc1ccc(Cl)cc1-n1c(C)cc(C(=O)OCC(=O)N2CC(=O)Nc3ccccc32)c1C | -26.4% |
| COc1cccc(CNC(C)C(=O)Nc2ccc(S(=O)(=O)N3CCCC3)cc2)c1 (centres undefined) | -9.95% |
| COc1cc(/C=C2/SC(=S)N(Cc3ccccc3)C2=O)cc(OC)c1O | 27.6% |
| CCCc1ccc(-c2c(C)sc(NC(=O)c3ccnn3C)c2C#N)cc1 | 37% (active) |
| Cc1cc(C)cc(OCC(=O)NC(C)c2ccccc2)c1 (centres undefined) | -19.1% |
| CC1(C)CC[C@]2(C(=O)O)CC[C@]3(C)C(=CCC4[C@@]5(C)CC[C@H](O)C(C)(C)C5[C@H](O)C[C@]43C)[C@@H]2C1 (some centres undefined) | -9.31% |
| O=C(Nc1ccc2c(c1)OCCO2)c1cnccn1 | -2.07% |
| COc1cc(SC#N)ccc1N=Cc1c(C)[nH]n(-c2ccc(C)cc2)c1=O | 96.8% (active) |
| NC(=O)c1ccc(-c2csnn2)cc1 | -15.6% |

| SMILES | inhibition |
| --- | --- |
| COc1ccc(NC(=O)CC2SC(N3CCCCC3)=NC2=O)cc1OC (centres undefined) | -5.72% |
| O=C(Nc1cccc([N+](=O)[O-])c1)c1ccc2c(c1)OCO2 | -1.24% |
| CC(=O)Nc1ccc(S(=O)(=O)Oc2ccc(/C=N/N=C3/NC(=O)C(CC(=O)O)S3)cc2)cc1 (centres undefined) | -3.01% |
| CC[C@]12c3[nH]c4ccc(OC)cc4c3CCN1C(=O)C(CC(=O)NCCN1CCOCC1)C[C@@H]2C(=O)N1CCN(C(=O)C2CC2)CC1 (some centres undefined) | -9.94% |
| COc1cccc(CNc2nc(C(F)(F)F)nc3ccccc23)c1 | -21.9% |
| Cc1ccc(NS(=O)(=O)c2ccc(C(C)(C)C)cc2)cn1 | -3.3% |
| O=C(O)CCN1C(=O)CC2(CCCCC2)C1=O | 6.17% |
| Cc1cc(OCC(=O)NC2CCN(C)CC2)ccc1[N+](=O)[O-] | -4.54% |
| O=C(NC(=S)NC1CCSC1=O)c1ccccc1F (centres undefined) | -7.55% |
| COc1cccc(C(=O)OCC(=O)c2[nH]c(C)c(C(C)=O)c2C)c1 | -11.5% |
| O=C(CO/N=C/c1ccccc1O)NNC(=O)c1ccccc1Cl | 2.58% |
| CCCC(C)NC(=O)C1CCN(C(=O)C2CC(=O)N(c3ccc(C)cc3)C2)CC1 (centres undefined) | -8.45% |
| Cc1c(Cl)cccc1NC(=S)N(Cc1ccccc1)Cc1cccnc1 | -0.95% |
| CC1(C)Oc2ccc(C(=O)N3CCOCC3)cc2N(CC(=O)Nc2ccccc2)C1=O | -10.5% |
| CCCCn1c(SCC(=O)N2CCCC2=O)nc2cc(S(N)(=O)=O)ccc21 | -0.51% |
| O=C(COC(=O)[C@H](Cc1ccccc1)NC(=O)c1cccs1)Nc1cc(F)ccc1F | -7.13% |
| CC(=O)c1c(C)oc2ccc(NS(=O)(=O)c3ccc(C(=O)O)cc3)cc12 | 7.03% |
| CCCCNC(=O)C(C)N(CCN(C)C)C(=O)CCCCCN1C(=O)NC(c2ccc(Cl)cc2)C(C(=O)OCc2ccccc2)=C1C (centres undefined) | -17% |
| CC1CC(C)CN(C(=O)COC(=O)c2ccc3ncsc3c2)C1 (centres undefined) | -8.36% |
| COc1ccc(S(=O)(=O)NCCCCOc2ccc(Cl)cc2)cc1 | 62.1% (active) |
| CC1C/C(=N/NC(=O)c2cccs2)CC(C)(C)C1 (centres undefined) | 5.84% |
| Cc1nc2ccc(NC(=S)N3CCC(C)CC3)cc2nc1C | -10.7% |
| CCOC(=O)CC1C(=O)NCCN1c1nc2c(C)cccn2c(=O)c1/C=C1\SC(=S)N(C(C)CC)C1=O (centres undefined) | 54.2% (active) |

| SMILES | inhibition |
| --- | --- |
| CC(C)(C)C(=O)NNC(=O)c1ccc(Oc2cc(Cl)cc(Cl)c2)o1 | 0.38% |
| CC1CCN(C(NC(=O)c2ccco2)C(=O)c2ccccc2)CC1 (centres undefined) | -6.97% |
| Cc1ccc(S(=O)(=O)N(Cc2cc3ccccc3[nH]c2=O)CC2CCCO2)cc1 (centres undefined) | -27.8% |
| CC1(C)C2CCC1(C)C(OC(=O)c1ccc(O)cc1)C2 (centres undefined) | 76.2% (active) |
| O=C(Cn1ccc2cc(S(=O)(=O)N3CCCC3)ccc21)NCc1ccccc1 | -3.13% |
| CC(=O)N(O)CCCCCNC(=O)CCC(=O)N(O)CCCCCNC(=O)CCC(=O)N(O)CCCCCNC(=O)CCC(=O)O | -0.82% |
| O=C(CC(O)(C(F)(F)F)C(F)(F)F)Nc1ccc(Cl)c(Cl)c1 | 72.5% (active) |
| COc1ccc(C)cc1S(=O)(=O)N1CCN(S(=O)(=O)c2cc(C(=O)O)ccc2C)CC1 | -11.5% |
| Cc1ccc(S(=O)(=O)Nc2ccc3ncccc3c2)cc1 | 37.3% (active) |
| C=CCOc1cccc(C2C(C(=O)c3ccc(C)o3)=C(O)C(=O)N2c2nnc(C)s2)c1 (centres undefined) | 35.4% (active) |
| O=C(c1ccccc1Cl)N(Cc1ccccc1F)N1C(=O)CCCC1=O | 6.42% |
| CCC(C)N(C(=O)CSc1nnnn1-c1ccccc1OC)C1CCS(=O)(=O)C1 (centres undefined) | -20% |
| Cc1ccc2c(c1)NC(=O)[C@@]1(C)[C@@H](c3ccccc3)[C@H]3COc4ccc(Cl)cc4[C@@H]3N1C2=O | -11.9% |
| COc1ccccc1CNS(=O)(=O)c1c(C)[nH]c(C)c1C(=O)N1CCCCC1 | -7.23% |
| Oc1c(Cl)cc(Cl)c(Cl)c1Cc1c(O)c(Cl)cc(Cl)c1Cl | 70.6% (active) |
| Cc1ccc(SC(=O)COc2ccc(C)c(C)c2)cc1 | 11.9% |
| COc1ccc(OC)c(C(C)NC(=S)Nc2ccc(S(=O)(=O)Nc3ncccn3)cc2)c1 (centres undefined) | 3.7% |
| CCN(CC)C(=O)N(CC)Cc1ccccc1 | -0.04% |
| O=C(N/C(=C\c1ccc(O)cc1)C(=O)N1CCCCC1)c1ccccc1 | -2.82% |
| O=C(NCC(=O)N1CCCC(C(F)(F)F)C1)c1ccccc1F (centres undefined) | -5.99% |
| Cc1ccccc1NC(=S)NC(=O)Cc1ccc(Cl)cc1 | 2.02% |
| CC[C@]12c3[nH]c4cc(CCC(=O)N(C)C)ccc4c3CCN1C(=O)[C@@H](CC(=O)NCc1ccco1)C[C@@H]2C(=O)N1CCN(C(=O)c2ccco2)CC1 | -6.08% |
| O=C1OCCN1C(=O)[C@H]1[C@H](c2ccccc2)C(c2ccc(F)cc2)=NN1c1ccccc1 | -16.7% |

| SMILES | inhibition |
| --- | --- |
| COc1cc(NC(=O)CSc2nnc3ccc(-c4ccncc4)nn23)cc(OC)c1 | -9.28% |
| COC(=O)Cn1cc(/C=C/[N+](=O)[O-])c2ccccc21 | -9.14% |
| Cc1cccc(-n2c(Cc3cc(=O)[nH]c(=O)[nH]3)nnc2SCC(=O)Nc2cccc(C(F)(F)F)c2)c1 | -7.28% |
| CC(C)(C)c1ccc(SCCc2ccncc2)cc1 | 28.1% |
| C/C(=N/OC(=O)c1cccc(C(F)(F)F)c1)c1cnccn1 | -5.36% |
| COc1ccccc1NC(=O)/C=C/C(N)=O | -0.46% |
| COc1cccc(CSc2nc3nc(C)cc(C)n3n2)c1 | 9.68% |
| CCCCCCCCCCOC(=O)Cn1c(COc2ccc(C)cc2)[n+](C)c2ccccc21 | 78.8% (active) |
| O=C1C=C(c2cccc(Cl)c2)C[C@@H](c2ccc(F)cc2)C1 | -24% |
| CCc1ccccc1N1C(=O)C2C3CC(=O)C(c4ccccc43)C2C1=O (centres undefined) | 29.8% (active) |
| COC(=O)Nc1ncc(CN2CCCCC2)s1 | 0.87% |
| COc1ccc(-c2nnc(SCC(=O)c3ccc4c(c3)OCCO4)o2)cc1 | -4.45% |
| COc1cc(C2OC(c3cc(OC)c(OC)c(OC)c3)C(C)C2C)cc(OC)c1OC (centres undefined) | -16.8% |
| Cc1cc(C)cc(Oc2nc3c(C)cccn3c(=O)c2/C=C(\C#N)C(=O)NC2CCS(=O)(=O)C2)c1 (centres undefined) | -10.7% |
| COc1ccc(CC(NC(C)=O)C(=O)NC2CCN(C(=O)Nc3ccc(C#N)cc3)CC2)cc1OC (centres undefined) | -6.58% |
| CC(=O)c1c(C)n(-c2ccc(N(C)C)cc2)c2ccc(OCC(N)=O)cc12 | -2.26% |
| O=C1[C@@H](c2ccccc2)[C@@H](c2ccccc2)N1c1cccnc1 | 3.04% |
| CC(C)CC(=O)N=C1SC2CS(=O)(=O)CC2N1CCc1ccccc1 (centres undefined) | -2.34% |
| O=S(=O)(c1cccc(Cn2nnc(-c3ccc(F)cc3)n2)c1)N1CCOCC1 | 41.7% (active) |
| CC1(C)CC[C@@]2(C(=O)O)C(C1)C1=CCC3[C@@]4(C)CC[C@H](O)C(C)(C)C4CC[C@@]3(C)[C@]1(C)C[C@H]2O (some centres undefined) | 93.2% (active) |
